In ChEMBL document CHEMBL1129566 (J Med Chem, 1996):
In brackets after ≈: the same amount, converted by molar mass.

What was measured:
Assay type in all cases: functional
Citrobacter freundii = test: In vitro minimum inhibitory concentration required to produce antibacterial activity against Citrobacter freundii 902
In short: (§1)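 Two-fold agar dilution on Mueller-Hinton agar. Overnight broth cultures diluted in fresh broth to […]; 10⁴ CFU/spot applied by inoculating apparatus onto plates with graded drug concentrations. Incubated 18 h at 37 °C; MIC taken as the lowest concentration giving complete growth inhibition.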

Escherichia coli = test: In vitro minimum inhibitory concentration required to produce antibacterial activity against Escherichia coli 25922; in short: as §1
Enterococcus faecalis = test: In vitro minimum inhibitory concentration required to produce antibacterial activity against Enterococcus faecalis ATCC 29212; in short: as §1
Enterobacter cloacae = test: In vitro minimum inhibitory concentration required to produce antibacterial activity against Enterobacter cloacae 908SSI; in short: as §1
Pseudomonas aeruginosa = test: In vitro minimum inhibitory concentration required to produce antibacterial activity against Pseudomonas aeruginosa ATCC 27853; in short: as §1
Staphylococcus aureus [1] = test: In vitro minimum inhibitory concentration required to produce antibacterial activity against Staphylococcus aureus 743 MRSA; in short: as §1
Staphylococcus aureus [2] = test: In vitro minimum inhibitory concentration required to produce antibacterial activity against Staphylococcus aureus 887MSSA; in short: as §1
Streptococcus pneumoniae [3] = test: In vitro minimum inhibitory concentration required to produce antibacterial activity against Streptococcus pneumoniae 1/37(pen r); in short: as §1
Streptococcus pneumoniae [4] = test: Minimum inhibitory concentration for antibacterial activity against Streptococcus pneumoniae Q19 (pen s); in short: as §1

SMILES	MIC (Citrobacter freundii) [µg/mL]	MIC (Escherichia coli) [µg/mL]	MIC (Enterococcus faecalis) [µg/mL]	MIC (Enterobacter cloacae) [µg/mL]	MIC (Pseudomonas aeruginosa) [µg/mL]	MIC (Staphylococcus aureus [1]) [µg/mL]	MIC (Staphylococcus aureus [2]) [µg/mL]	MIC (Streptococcus pneumoniae [3]) [µg/mL]	MIC (Streptococcus pneumoniae [4]) [µg/mL]
Nc1nc(/C(=N/O)C(=O)N[C@@H]2C(=O)N3C(C(=O)O)=C(/C=C4\CCN(Cc5nn[nH]n5)C4=O)CS[C@H]23)cs1	2 (≈ 3.66 µM)	0.25 (≈ 0.457 µM)	16 (≈ 29.3 µM)	16 (≈ 29.3 µM)	> 32	32 (≈ 58.5 µM)	8 (≈ 14.6 µM)	2 (≈ 3.66 µM)	0.12 (≈ 0.22 µM)
Nc1nc(/C(=N/O)C(=O)N[C@@H]2C(=O)N3C(C(=O)O)=C(/C=C4\CCN(CC5CC5)C4=O)CS[C@H]23)cs1	0.12 (≈ 0.231 µM)	0.12 (≈ 0.231 µM)	1 (≈ 1.93 µM)	0.25 (≈ 0.482 µM)	16 (≈ 30.9 µM)	16 (≈ 30.9 µM)	1 (≈ 1.93 µM)	1 (≈ 1.93 µM)	0.03 (≈ 0.0579 µM)
C=CC1=C(C(=O)O)N2C(=O)[C@@H](NC(=O)/C(=N\O)c3csc(N)n3)[C@H]2SC1	8 (≈ 20.2 µM)	0.25 (≈ 0.632 µM)	16 (≈ 40.5 µM)	16 (≈ 40.5 µM)	> 32	16 (≈ 40.5 µM)	0.5 (≈ 1.26 µM)	4 (≈ 10.1 µM)	0.25 (≈ 0.632 µM)
COc1cccc(CN2CC/C(=C\C3=C(C(=O)O)N4C(=O)[C@@H](NC(=O)/C(=N\O)c5csc(N)n5)[C@H]4SC3)C2=O)c1	2 (≈ 3.42 µM)	2 (≈ 3.42 µM)	1 (≈ 1.71 µM)	4 (≈ 6.84 µM)	> 32	8 (≈ 13.7 µM)	1 (≈ 1.71 µM)	1 (≈ 1.71 µM)	≤ 0.06
CC(C)CO/N=C(\C(=O)N[C@@H]1C(=O)N2C(C(=O)O)=C(/C=C3\CCN(CC(F)(F)F)C3=O)CS[C@H]12)c1csc(N)n1	4 (≈ 6.64 µM)	2 (≈ 3.32 µM)	16 (≈ 26.6 µM)	4 (≈ 6.64 µM)	16 (≈ 26.6 µM)	4 (≈ 6.64 µM)	8 (≈ 13.3 µM)	1 (≈ 1.66 µM)	≤ 0.06
Nc1nc(/C(=N/O)C(=O)N[C@@H]2C(=O)N3C(C(=O)O)=C(/C=C4\CCN(c5ccccc5)C4=O)CS[C@H]23)cs1	0.25 (≈ 0.462 µM)	0.25 (≈ 0.462 µM)	0.25 (≈ 0.462 µM)	0.5 (≈ 0.925 µM)	16 (≈ 29.6 µM)	8 (≈ 14.8 µM)	0.5 (≈ 0.925 µM)	2 (≈ 3.7 µM)	0.06 (≈ 0.111 µM)
Nc1nc(/C(=N/O)C(=O)N[C@@H]2C(=O)N3C(C(=O)O)=C(/C=C4\CCN(CC(=O)O)C4=O)CS[C@H]23)cs1	2 (≈ 3.83 µM)	0.12 (≈ 0.23 µM)	8 (≈ 15.3 µM)	8 (≈ 15.3 µM)	> 32	> 32	16 (≈ 30.6 µM)	2 (≈ 3.83 µM)	0.12 (≈ 0.23 µM)
Nc1nc(/C(=N/O)C(=O)N[C@@H]2C(=O)N3C(C(=O)O)=C(/C=C4\CCN(c5cccnc5)C4=O)CS[C@H]23)cs1	≤ 0.12	≤ 0.12	0.5 (≈ 0.923 µM)	≤ 0.12	16 (≈ 29.5 µM)	8 (≈ 14.8 µM)	1 (≈ 1.85 µM)	2 (≈ 3.69 µM)	0.12 (≈ 0.222 µM)
C=CCO/N=C(\C(=O)N[C@@H]1C(=O)N2C(C(=O)O)=C(/C=C3\CCN(CC(F)(F)F)C3=O)CS[C@H]12)c1csc(N)n1	2 (≈ 3.41 µM)	1 (≈ 1.7 µM)	32 (≈ 54.6 µM)	4 (≈ 6.82 µM)	8 (≈ 13.6 µM)	4 (≈ 6.82 µM)	4 (≈ 6.82 µM)	0.5 (≈ 0.852 µM)	≤ 0.06
COc1cccc(N2CC/C(=C\C3=C(C(=O)O)N4C(=O)[C@@H](NC(=O)/C(=N\O)c5csc(N)n5)[C@H]4SC3)C2=O)c1	0.5 (≈ 0.876 µM)	0.5 (≈ 0.876 µM)	0.5 (≈ 0.876 µM)	1 (≈ 1.75 µM)	> 32	8 (≈ 14 µM)	1 (≈ 1.75 µM)	0.5 (≈ 0.876 µM)	≤ 0.06
Nc1nc(/C(=N/O)C(=O)N[C@@H]2C(=O)N3C(C(=O)O)=C(/C=C4\CCN(c5ccc(O)c(O)c5)C4=O)CS[C@H]23)cs1	0.12 (≈ 0.21 µM)	0.25 (≈ 0.437 µM)	0.5 (≈ 0.873 µM)	0.25 (≈ 0.437 µM)	32 (≈ 55.9 µM)	16 (≈ 27.9 µM)	2 (≈ 3.49 µM)	2 (≈ 3.49 µM)	≤ 0.06
Nc1nc(/C(=N/O)C(=O)N[C@@H]2C(=O)N3C(C(=O)O)=C(/C=C4/CCN(C5CC5)C4=O)CS[C@H]23)cs1	0.5 (≈ 0.991 µM)	0.5 (≈ 0.991 µM)	16 (≈ 31.7 µM)	1 (≈ 1.98 µM)	> 32	16 (≈ 31.7 µM)	1 (≈ 1.98 µM)	2 (≈ 3.96 µM)	0.25 (≈ 0.495 µM)
Nc1nc(/C(=N/O)C(=O)N[C@@H]2C(=O)N3C(C(=O)O)=C(/C=C4\CCCN(c5ccccc5)C4=O)CS[C@H]23)cs1	1 (≈ 1.8 µM)	1 (≈ 1.8 µM)	8 (≈ 14.4 µM)	4 (≈ 7.21 µM)	> 32	32 (≈ 57.7 µM)	2 (≈ 3.61 µM)	4 (≈ 7.21 µM)	0.12 (≈ 0.216 µM)
Nc1nc(/C(=N/OCCF)C(=O)N[C@@H]2C(=O)N3C(C(=O)O)=C(/C=C4\CCN(CC(F)(F)F)C4=O)CS[C@H]23)cs1	1 (≈ 1.69 µM)	0.5 (≈ 0.844 µM)	32 (≈ 54 µM)	2 (≈ 3.38 µM)	8 (≈ 13.5 µM)	16 (≈ 27 µM)	4 (≈ 6.75 µM)	1 (≈ 1.69 µM)	≤ 0.06
Nc1nc(/C(=N/O)C(=O)N[C@@H]2C(=O)N3C(C(=O)O)=C(/C=C4\CCNC4=O)CS[C@H]23)cs1	0.5 (≈ 1.08 µM)	≤ 0.06	2 (≈ 4.31 µM)	0.5 (≈ 1.08 µM)	> 16	8 (≈ 17.2 µM)	1 (≈ 2.15 µM)	2 (≈ 4.31 µM)	0.06 (≈ 0.129 µM)
Nc1nc(/C(=N/O)C(=O)N[C@@H]2C(=O)N3C(C(=O)O)=C(/C=C4\CN(c5ccccc5)C4=O)CS[C@H]23)cs1	1 (≈ 1.9 µM)	1 (≈ 1.9 µM)	0.25 (≈ 0.475 µM)	2 (≈ 3.8 µM)	16 (≈ 30.4 µM)	8 (≈ 15.2 µM)	0.5 (≈ 0.95 µM)	4 (≈ 7.6 µM)	0.5 (≈ 0.95 µM)
Cc1cc(N2CC/C(=C\C3=C(C(=O)O)N4C(=O)[C@@H](NC(=O)/C(=N\O)c5csc(N)n5)[C@H]4SC3)C2=O)no1	0.12 (≈ 0.22 µM)	0.12 (≈ 0.22 µM)	0.25 (≈ 0.458 µM)	0.5 (≈ 0.916 µM)	> 32	8 (≈ 14.7 µM)	1 (≈ 1.83 µM)	2 (≈ 3.67 µM)	0.12 (≈ 0.22 µM)
C=CCN1CC/C(=C\C2=C(C(=O)O)N3C(=O)[C@@H](NC(=O)/C(=N\O)c4csc(N)n4)[C@H]3SC2)C1=O	≤ 0.06	≤ 0.06	1 (≈ 1.98 µM)	0.25 (≈ 0.495 µM)	16 (≈ 31.7 µM)	16 (≈ 31.7 µM)	1 (≈ 1.98 µM)	1 (≈ 1.98 µM)	≤ 0.06
CO/N=C(\C(=O)N[C@@H]1C(=O)N2C(C(=O)O)=C(/C=C3\CCN(CC(F)(F)F)C3=O)CS[C@H]12)c1csc(N)n1	0.25 (≈ 0.446 µM)	0.25 (≈ 0.446 µM)	> 32	1 (≈ 1.78 µM)	8 (≈ 14.3 µM)	8 (≈ 14.3 µM)	8 (≈ 14.3 µM)	0.5 (≈ 0.892 µM)	≤ 0.03
C#CCN1CC/C(=C\C2=C(C(=O)O)N3C(=O)[C@@H](NC(=O)/C(=N\O)c4csc(N)n4)[C@H]3SC2)C1=O	0.12 (≈ 0.239 µM)	≤ 0.06	1 (≈ 1.99 µM)	1 (≈ 1.99 µM)	8 (≈ 15.9 µM)	4 (≈ 7.96 µM)	1 (≈ 1.99 µM)	2 (≈ 3.98 µM)	≤ 0.06
Nc1nc(/C(=N/OC2CCCC2)C(=O)N[C@@H]2C(=O)N3C(C(=O)O)=C(/C=C4\CCN(CC(F)(F)F)C4=O)CS[C@H]23)cs1	4 (≈ 6.51 µM)	2 (≈ 3.25 µM)	8 (≈ 13 µM)	4 (≈ 6.51 µM)	8 (≈ 13 µM)	8 (≈ 13 µM)	4 (≈ 6.51 µM)	1 (≈ 1.63 µM)	≤ 0.06
Nc1nc(/C(=N/O)C(=O)N[C@@H]2C(=O)N3C(C(=O)O)=C(/C=C4\CCN(C5CC5)C4=O)CS[C@H]23)cs1	0.12 (≈ 0.238 µM)	≤ 0.06	1 (≈ 1.98 µM)	0.12 (≈ 0.238 µM)	8 (≈ 15.9 µM)	8 (≈ 15.9 µM)	1 (≈ 1.98 µM)	2 (≈ 3.96 µM)	0.03 (≈ 0.0595 µM)
Nc1nc(/C(=N/O)C(=O)N[C@@H]2C(=O)N3C(C(=O)O)=C(/C=C4/CN(c5ccccc5)C4=O)CS[C@H]23)cs1	4 (≈ 7.6 µM)	2 (≈ 3.8 µM)	0.5 (≈ 0.95 µM)	4 (≈ 7.6 µM)	16 (≈ 30.4 µM)	2 (≈ 3.8 µM)	0.12 (≈ 0.228 µM)	2 (≈ 3.8 µM)	0.12 (≈ 0.228 µM)
Nc1nc(/C(=N/O)C(=O)N[C@@H]2C(=O)N3C(C(=O)O)=C(/C=C4\CCN(c5ccc(O)cc5)C4=O)CS[C@H]23)cs1	≤ 0.06	≤ 0.06	0.5 (≈ 0.898 µM)	0.25 (≈ 0.449 µM)	4 (≈ 7.19 µM)	4 (≈ 7.19 µM)	0.5 (≈ 0.898 µM)	1 (≈ 1.8 µM)	0.12 (≈ 0.216 µM)
Nc1nc(/C(=N/O)C(=O)N[C@@H]2C(=O)N3C(C(=O)O)=C(/C=C4\CCN(c5cccc([N+](=O)[O-])c5)C4=O)CS[C@H]23)cs1	0.12 (≈ 0.205 µM)	0.12 (≈ 0.205 µM)	0.12 (≈ 0.205 µM)	0.25 (≈ 0.427 µM)	16 (≈ 27.3 µM)	4 (≈ 6.83 µM)	0.5 (≈ 0.854 µM)	2 (≈ 3.42 µM)	≤ 0.06
Nc1nc(/C(=N/O)C(=O)N[C@@H]2C(=O)N3C(C(=O)O)=C(/C=C4\CCN(O)C4=O)CS[C@H]23)cs1	0.5 (≈ 1.04 µM)	≤ 0.06	4 (≈ 8.32 µM)	16 (≈ 33.3 µM)	8 (≈ 16.6 µM)	16 (≈ 33.3 µM)	1 (≈ 2.08 µM)	4 (≈ 8.32 µM)	0.06 (≈ 0.125 µM)
